Columns and labels:
Format in all cases: organism-based, DMS-53
Conditions in all cases: in vivo, 504 h
Mus musculus [1] = test: Toxicity in BALB/c nu/nu mouse xenografted with human DMS53 cells assessed as change in hematopoetic cells in splenic red pulp at 3 mg/kg, iv administered for 5 days a week measured after 21 days by hematoxylin and eosin staining method; set-up: dose 3 mg/kg, route intravenous
Summary of the method: (§1)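 DMS-53 xenografts in nude mice; dosing started at 100 mm3 tumor volume. Agents given iv via tail vein, 5 days/week for 21 days, vehicle 30% propylene glycol/saline, vehicle-treated controls. Mice sacrificed day 21. Body and organ weights and hematological indices recorded. Spleen, kidney, liver, heart, lungs and brain were stained with H&E, Perls' and Gomori Trichrome and read by an independent veterinary pathologist.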

Mus musculus [2] = test: Toxicity in BALB/c nu/nu mouse xenografted with human DMS53 cells assessed as change in hemoglobin level at 4 mg/kg, iv administered for 5 days a week measured after 21 days; set-up: dose 4 mg/kg, route intravenous; summary of the method: as §1
Mus musculus [3] = test: Toxicity in BALB/c nu/nu mouse xenografted with human DMS53 cells assessed as vacuolation at 8 mg/kg, iv administered for 5 days a week measured after 21 days by hematoxylin and eosin staining method; set-up: dose 8 mg/kg, route intravenous
Summary of the method: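 Nude mice with DMS-53 xenografts dosed by tail-vein iv injection in 30% propylene glycol/saline, starting at 100 mm3 tumour volume, 5 days/week for 21 days. Spleen, kidney, liver, heart, lungs and brain were stained with H&E, Perls' (Fe loading) and Gomori Trichrome (fibrosis) by standard methods, and an independent veterinary pathologist examined them.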

Row | Structure (SMILES) | Activity (Mus musculus [1]) | Activity (Mus musculus [2]) | Activity (Mus musculus [3])
1 | CCN(C)C(=S)NN=C(c1ccccn1)c1ccccn1.Cl | Non-toxic |  | 
2 | CN(C(=S)NN=C(c1ccccn1)c1ccccn1)C1CCCCC1.Cl |  | Non-toxic | Toxic

Reference: ChEMBL document CHEMBL2203173 (J Med Chem, 2012)
